Our source for the Activity values is ChEMBL document CHEMBL3046793, “Fungicidal property of Curcuma longa L. rhizome-derived curcumin against phytopathogenic fungi in a greenhouse” (2003).

Holding throughout (assay type): functional
Assay [1] concerns Rhizoctonia solani. The experiment in a line: Fungicidal activity against Rhizoctonia solani infected in third leaf stage of rice plant at 1000 mg/l applied as spray after 5 days under green house conditions relative to control. In outline:
(§1)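 Rice at third leaf (three plants/pot) sprayed with sample in DMSO/Tween 20 (250 µg/mL) water; after 1 day inoculated by injecting at plant base R. solani inoculum (7-day wheat bran culture at 25 °C, macerated 500 g/L water). Held 5 days in lit chamber at 28 °C. Control value from diseased area against Tween-sprayed controls; triplicate.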

Assay [2] relates to Phytophthora infestans. The experiment in a line: Fungicidal activity against Phytophthora infestans infected second leaf-stage of tomato plant at 1000 mg/l applied as spray after 4 days under green house conditions relative to control.
The test system of assay [3] is Pyricularia grisea. The experiment in a line: Fungicidal activity against Magnaporthe grisea infected second leaf stage of rice plant at 500 mg/l applied as spray after 5 days under green house conditions relative to control. In outline: (§2)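 Rice at second leaf (three plants/pot) sprayed with sample (DMSO, diluted in water with 250 µg/mL Tween 20), greenhouse 1 day. Inoculated with conidia (1 × 10^6 spores/mL), 24 h at 25 °C and 100% RH, then 5 days lit at 26 ± 2 °C and 85% RH. Severity scored; control value from diseased area against Tween-sprayed controls; triplicate.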

The test system of assay [4] is Rhizoctonia solani. Description: Fungicidal activity against Rhizoctonia solani infected in third leaf stage of rice plant at 500 mg/l applied as spray after 5 days under green house conditions relative to control.
Assay [5] has as its system Blumeria graminis. Description: Fungicidal activity against Blumeria graminis infected first-leaf stage of barley plant at 500 mg/l applied as spray under green house conditions relative to control.
Assay [6] has as its system Pyricularia grisea. Description: Fungicidal activity against Magnaporthe grisea infected second leaf stage of rice plant at 1000 mg/l applied as spray after 5 days under green house conditions relative to control. In outline:
as §2

The subject of assay [7] is Puccinia recondita. Description: Fungicidal activity against Puccinia recondita infected first leaf stage of wheat plant at 1000 mg/l applied as spray after 10 days under green house conditions relative to control. In outline: (§3)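 Whole-plant greenhouse spray assay: sample dissolved in DMSO, diluted in water with Tween 20 (250 µg/mL), 50 mL sprayed over two pots; plants held 1 day before inoculation with P. recondita; controls got Tween 20 solution. Control value = (untreated − treated disease area)/untreated × 100; three replicates.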

Assay [8] has as its system Puccinia recondita. Description: Fungicidal activity against Puccinia recondita infected first leaf stage of wheat plant at 500 mg/l applied as spray after 10 days under green house conditions relative to control. In outline: as §3
For assay [9], the system named is Phytophthora infestans. The experiment in a line: Fungicidal activity against Phytophthora infestans infected second leaf-stage of tomato plant at 500 mg/l applied as spray after 4 days under green house conditions relative to control.
In assay [10] the test system is Botrytis cinerea. Description: Fungicidal activity against Botryotinia fuckeliana infected first-leaf stage of cucumber plant at 500 mg/l applied as spray after 4 to 5 days under green house conditions relative to control.
The subject of assay [11] is Botrytis cinerea. Description: Fungicidal activity against Botryotinia fuckeliana infected first-leaf stage of cucumber plant at 1000 mg/l applied as spray after 4 to 5 days under green house conditions relative to control.
Assay [12] relates to Blumeria graminis. The experiment in a line: Fungicidal activity against Blumeria graminis infected first-leaf stage of barley plant at 1000 mg/l applied as spray under green house conditions relative to control. In outline:
(§4)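 Barley at fully expanded first leaf (four plants/pot) sprayed with test material (DMSO stock diluted in water with Tween 20 at 250 µg/mL), greenhouse 1 day, then dusted with E. graminis conidia from infected barley (8 treated pots per source pot). Controls got Tween 20 solution. Control value = (untreated − treated disease area)/untreated × 100; triplicate.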

Assay [13] concerns Rhizoctonia solani. Description: Fungicidal activity against Rhizoctonia solani infected in third leaf stage of rice plant at 50 mg/l applied as spray after 5 days under green house conditions relative to control.
The test system of assay [14] is Phytophthora infestans. Description: Fungicidal activity against Phytophthora infestans infected second leaf-stage of tomato plant at 50 mg/l applied as spray after 4 days under green house conditions relative to control.
The test system of assay [15] is Puccinia recondita. Description: Fungicidal activity against Puccinia recondita infected first leaf stage of wheat plant at 50 mg/l applied as spray after 10 days under green house conditions relative to control.
The test system of assay [16] is Blumeria graminis. The experiment in a line: Fungicidal activity against Blumeria graminis infected first-leaf stage of barley plant at 50 mg/l applied as spray under green house conditions relative to control.
In assay [17] the test system is Pyricularia grisea. Description: Fungicidal activity against Magnaporthe grisea infected second leaf stage of rice plant at 50 mg/l applied as spray after 5 days under green house conditions relative to control.
The subject of assay [18] is Botrytis cinerea. Description: Fungicidal activity against Botryotinia fuckeliana infected first-leaf stage of cucumber plant at 50 mg/l applied as spray after 4 to 5 days under green house conditions relative to control.
Assay [19] deals with Puccinia recondita. The experiment in a line: Fungicidal activity against Puccinia recondita infected first leaf stage of wheat plant at 125 mg/l applied as spray after 10 days under green house conditions relative to control. In outline:
as §3

Assay [20] concerns Rhizoctonia solani. The experiment in a line: Fungicidal activity against Rhizoctonia solani infected in third leaf stage of rice plant at 250 mg/l applied as spray after 5 days under green house conditions relative to control. In outline: as §1
Assay [21] relates to Phytophthora infestans. Description: Fungicidal activity against Phytophthora infestans infected second leaf-stage of tomato plant at 125 mg/l applied as spray after 4 days under green house conditions relative to control.
Assay [22] has as its system Botrytis cinerea. Description: Fungicidal activity against Botryotinia fuckeliana infected first-leaf stage of cucumber plant at 125 mg/l applied as spray after 4 to 5 days under green house conditions relative to control. In outline:
(§5)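 Cucumber at first leaf (one plant/pot) sprayed with sample in DMSO/Tween 20 (250 µg/mL) water; controls Tween 20 solution. After 1 day, leaf-sprayed with B. cinerea conidia (1 × 10^6 spores/mL; 15-day PDA culture, 20 °C), held 4-5 days at 20 °C. Control value calculated from diseased area against untreated plants; three replicates.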

For assay [23], the system named is Pyricularia grisea. Description: Fungicidal activity against Magnaporthe grisea infected second leaf stage of rice plant at 250 mg/l applied as spray after 5 days under green house conditions relative to control. In outline: as §2
Assay [24] deals with Botrytis cinerea. The experiment in a line: Fungicidal activity against Botryotinia fuckeliana infected first-leaf stage of cucumber plant at 250 mg/l applied as spray after 4 to 5 days under green house conditions relative to control. In outline:
as §5

For assay [25], the system named is Phytophthora infestans. The experiment in a line: Fungicidal activity against Phytophthora infestans infected second leaf-stage of tomato plant at 250 mg/l applied as spray after 4 days under green house conditions relative to control.
Assay [26] relates to Rhizoctonia solani. Description: Fungicidal activity against Rhizoctonia solani infected in third leaf stage of rice plant at 125 mg/l applied as spray after 5 days under green house conditions relative to control. In outline:
as §1

For assay [27], the system named is Pyricularia grisea. The experiment in a line: Fungicidal activity against Magnaporthe grisea infected second leaf stage of rice plant at 125 mg/l applied as spray after 5 days under green house conditions relative to control. In outline:
as §2

The test system of assay [28] is Puccinia recondita. Description: Fungicidal activity against Puccinia recondita infected first leaf stage of wheat plant at 250 mg/l applied as spray after 10 days under green house conditions relative to control. In outline:
as §3

Assay [29] deals with Blumeria graminis. Description: Fungicidal activity against Blumeria graminis infected first-leaf stage of barley plant at 250 mg/l applied as spray under green house conditions relative to control. In outline:
as §4

For assay [30], the system named is Blumeria graminis. Description: Fungicidal activity against Blumeria graminis infected first-leaf stage of barley plant at 125 mg/l applied as spray under green house conditions relative to control.

As for `CC1(C)C2CCC1(C)C(O)C2` (stereo not drawn) [BORNEOL], the Activity in assay [1], in assay [2], in [3], in assay [4], in assay [5] and in [6] was 0% each time. For the same molecule, the Activity in assay [7], in assay [8], in [9], in assay [10], in [11] and in assay [12] was 0% each time.

For `N#Cc1c(Cl)c(Cl)c(Cl)c(C#N)c1Cl` [CHLOROTHALONIL], the Activity is recorded as 0% in assay [13]; 95% in assay [14]; 0% in [15]; 0% in assay [16]; 0% in assay [17]; 0% in assay [18].

`COc1cc(/C=C/C(=O)CC(=O)/C=C/c2ccc(O)c(OC)c2)ccc1O` [CURCUMIN]: the Activity in [1] stood at 85%; in [2], 100%; in assay [19], 63%; in assay [20] it was 45%; in assay [3], 0%; in assay [21], 57%. Also, the Activity is on record as 0% in [22]; 63% in [4]; 0% in [5]; 0% in [6]; 100% in assay [7]; 100% in [8]. In addition, the Activity was 100% in assay [9]; 0% in [23]; 15% in assay [24]; 85% in [25]; 40% in [10]; 26% in [26]. Further, the Activity in assay [27] is 0%; in assay [28] it was 76%; in [11], 70%; in assay [12] it was 0%; in [29], 0%; in assay [30], 0%.

Regarding `CN(C)S(=O)(=O)N(SC(F)(Cl)Cl)c1ccccc1` [DICHLOFLUANID], the Activity turned out to be 0% in assay [13]; 0% in [14]; 0% in assay [15]; 0% in assay [16]; 0% in assay [17]; 92% in assay [18].

Turning to `CC12CCC(CC1)C(C)(C)O2` [EUCALYPTOL], the Activity in assay [1], in assay [2], in assay [3], in assay [4], in assay [5] and in assay [6] was 0% each time. The Activity in assay [7], in assay [8], in [9], in [10], in assay [11] and in assay [12] was 0% throughout.

With `C=C1CCC2(C(C)C)CC12` (stereo not drawn) [SABINENE], the Activity in assay [1], in assay [2], in assay [3], in [4], in [5] and in assay [6] was 0% throughout. Moreover, the Activity in [7], in assay [8], in assay [9], in assay [10], in assay [11] and in assay [12] was 0% each time.

With `CC(C)=CC(=O)C[C@H](C)C1=CCC(C)=CC1` [TURMERONE], the Activity in assay [1], in [2], in [3], in assay [4], in assay [5] and in [6] was 0% each time. The Activity in [7], in assay [8], in assay [9], in assay [10] and in assay [11] was 0% in each case.
